ChEMBL document CHEMBL3399918, “In vitro radical scavenging and cytotoxic activities of novel hybrid selenocarbamates” (Bioorg Med Chem, 2015)

Columns and labels:
[1] = Cytotoxicity against human PC3 cells after 72 hrs by MTT assay; format: functional; conditions: PC-3, 72 h
Summary of the method: (§1)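 CCRF-CEM, HT-29, PC-3 and HTB-54 cells grown in RPMI 1640 with 10% foetal calf serum, 2 mM L-glutamine, penicillin/streptomycin, 10 mM HEPES (pH 7.4). Five concentrations, 0.01–100 μM, 72 h at 37 °C, 5% CO2; MTT read-out. GI50, TGI and LC50 versus untreated controls; at least 3 independent experiments in quadruplicate.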

HT-29 = assay: Cytotoxicity against human HT-29 cells after 72 hrs by MTT assay; format: functional; conditions: HT-29, 72 h; summary of the method: as §1
CCRF-CEM = assay: Cytotoxicity against human CCRF-CEM cells after 72 hrs by MTT assay; format: functional; summary of the method: as §1
[2] = Cytotoxicity against human HTB-54 cells after 72 hrs by MTT assay; format: functional; conditions: HTB-54, 72 h; for CC50: read-out: LC50 (the source's name); summary of the method: as §1
[3] = Cytotoxicity against human BEAS2B cells after 72 hrs by MTT assay; format: cell-based, BEAS-2B; conditions: for GI50 at 72 h: BEAS2B cells; for LC50 / TGI: beas-2b, 72 h
Summary of the method: (§2)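 Non-malignant lines: 184B5 (normal breast) in Hams F-12/DMEM (50:50) with published supplements; BEAS-2B (bronchial epithelium) in Hams F-12/DMEM (50:50) with 10% foetal calf serum, 2 mM L-glutamine, penicillin/streptomycin. Compounds at five concentrations, 0.01–100 μM, 72 h, 37 °C, 5% CO2; MTT read-out. GI50, TGI, LC50 relative to untreated controls; ≥3 independent experiments in quadruplicate.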

[4] = Cytotoxicity against human 184B5 cells after 72 hrs by MTT assay; format: cell-based; conditions: for GI50 at 72 h: 184B5 cells; for LC50 / TGI: 184b5, 72 h; summary of the method: as §2
MCF7 = assay: Cytotoxicity against human MCF7 cells after 72 hrs by MTT assay; format: functional; conditions: MCF7, 72 h; for CC50: read-out: LC50 (the source's name)
Summary of the method: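 MCF-7 cells grown in EMEM with 10% foetal calf serum, 2 mM L-glutamine, 100 units/mL penicillin, 100 µg/mL streptomycin. Exposed to five concentrations between 0.01 and 100 μM for 72 h, 37 °C, humidified 5% CO2; MTT read-out. GI50, TGI, LC50 relative to untreated controls; ≥3 independent experiments in quadruplicate.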

[5] = Antioxidant activity assessed as ABTS radical scavenging activity by measuring Trolox equivalent antioxidant capacity after 6 mins; format: physicochemical; conditions: 0.1 h
Summary of the method: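 ABTS dissolved in deionized water at 1 mg/mL, oxidised to radical cation with potassium persulfate (2.45 mM final), kept overnight at room temperature in dark, then diluted with 50% ethanol to A741 = 0.700 ± 0.02. Compound (1 mg/mL ethanol stock) added 1:10 (0.1 mg/mL); A741 decrease read after 6 min against 50% ethanol blank. Trolox positive control; quadruplicate; TEAC from calibration curve.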

SMILES	GI50 [1] [µM]	LC50 (concentration causing 50% net cell kill) [1] [µM]	TGI [1] [µM]	GI50 (HT-29) [µM]	LC50 (HT-29) [µM]	TGI (HT-29) [µM]	GI50 (CCRF-CEM) [µM]	LC50 (CCRF-CEM) [µM]	TGI (CCRF-CEM) [µM]	GI50 [2] [µM]	TGI [2] [µM]	CC50 [2] [µM]	GI50 at 72 h [3] [µM]	LC50 [3] [µM]	TGI [3] [µM]	GI50 at 72 h [4] [µM]	LC50 [4] [µM]	GI50 (MCF7) [µM]	TGI (MCF7) [µM]	CC50 (MCF7) [µM]	other results
O=C(Nc1ccc([Se][Se]c2ccc(NC(=O)OCc3ccc([N+](=O)[O-])cc3)cc2)cc1)OCc1ccc([N+](=O)[O-])cc1	6.4	69.2	27.1	16.7	75.9	46.3	8.6	68.1	36.5	31.8	55.6	79.4	6.3	61.6	22.5	6	56.5	20.6	52.8	85	TGI [4]: 13.8 µM
C=CCOC(=O)Nc1ccc([Se]C#N)cc1	17.6	71.8	44.7	24.5	72.8	48.6	9.2	68.6	38.1	27	50.1	73.3	21.4	73.5	47.4	5	53.8	15	43.1	71.2	TGI [4]: 9.8 µM
O=C(Nc1ccc([Se][Se]c2ccc(NC(=O)OCC3c4ccccc4-c4ccccc43)cc2)cc1)OCC1c2ccccc2-c2ccccc21	9.2	70.3	38.8	17.8	80.3	49	14.9	71.4	43.2	36.8	60.5	84.3	7.1	64.1	27.9	6.5	59.4	22.6	52.9	83.3	TGI [4]: 19.7 µM; Activity [5]: 0.93 µg/µL
Cc1ccc(OC(=O)Nc2ccc([Se]C#N)cc2)cc1	7.6	65.1	32.3	8.8	68.7	38.8	17.4	72	44.7	17.3	44.2	71.1	5.6	58.3	15.3	4.4	46.9	9.9	39.9	69.8	TGI [4]: 8.7 µM
N#C[Se]c1ccc(NC(=O)OCC2=Cc3ccccc3S2(=O)=O)cc1	6.3	59.8	21.3	26.1	74.3	50.2	3.3	8.9	6.1	6.8	26.9	62.7	7.7	64.3	29	5.3	59.7	8.3	34.9	66.1	TGI [4]: 19.2 µM; Activity [5]: 1.92 µg/µL
O=C(Nc1ccc([Se][Se]c2ccc(NC(=O)OCC3=Cc4ccccc4S3(=O)=O)cc2)cc1)OCC1=Cc2ccccc2S1(=O)=O	3.8	7.9	5.8	3	7.8	5.4	2.3	7.5	4.9	4.4	6.3	8.2	3.5	7.9	5.7	2.6	7.5	3.2	5.7	8.2	TGI [4]: 5 µM; Activity [5]: 5.78 µg/µL
O=C(Nc1ccc([Se][Se]c2ccc(NC(=O)Oc3ccc(F)cc3)cc2)cc1)Oc1ccc(F)cc1	4.9	64.5	31.3	18.5	85.3	51.9	8.7	68.8	37.6	26.7	51.8	77	0.7	61.8	23.5	3.7	47.8	8	33.7	64.3	TGI [4]: 8.6 µM
COc1ccc(OC(=O)Nc2ccc([Se]C#N)cc2)cc1	7.5	71.6	44.6	13.6	69.6	41.5	13	70	41.5	23.7	48.5	73.3	25.2	71.6	48.4	4.5	59.6	22.4	48.2	74.1	TGI [4]: 19.2 µM; Activity [5]: 2.58 µg/µL
O=C(Nc1ccc([Se][Se]c2ccc(NC(=O)Oc3ccc(Cl)cc3)cc2)cc1)Oc1ccc(Cl)cc1	1	82.6	28.1	9.9	76.9	43.4	10.8	76	43.4	28.6	60.8	93	0.1	64.7	26.6	2.5	52.6	12.4	46	79.6	TGI [4]: 8.9 µM
COc1cc([C@@H]2c3cc4c(cc3[C@@H](O[C@@H]3O[C@@H]5CO[C@@H](C)O[C@H]5[C@H](O)[C@H]3O)[C@H]3COC(=O)[C@H]23)OCO4)cc(OC)c1O [ETOPOSIDE]	0.6	–	4	31.6	–	> 100	1.6	–	50.5	–	–	–	–	–	–	–	–	19.9	> 100	> 100	–
N#C[Se]c1ccc(NC(=O)OCc2ccc([N+](=O)[O-])cc2)cc1	9	67.6	36.5	22.4	71.9	47.1	9.3	68.8	38.3	22.9	47.6	72.4	7.7	65.8	32.8	6	58.5	11.8	40.7	69.5	TGI [4]: 18 µM; Activity [5]: 9.66 µg/µL
